Converted amounts (≈) assume the structure as drawn.
Columns and labels:
[1] = target: T1, Energy-coupling factor transporter transmembrane protein EcfT (Lactobacillus casei) (UniProt A0A510WMC0); test: Inhibition of Lactobacillus casei ECF-FolT assessed as inhibition of radiolabelled folic acid uptake at 50 uM pre-incubated for 10 mins followed tritium labeled folic acid addition measured after 30 mins by liquid scintillation analysis relative to control; details: Lacticaseibacillus casei, time 40.0 min
T1 sequence (whole entry): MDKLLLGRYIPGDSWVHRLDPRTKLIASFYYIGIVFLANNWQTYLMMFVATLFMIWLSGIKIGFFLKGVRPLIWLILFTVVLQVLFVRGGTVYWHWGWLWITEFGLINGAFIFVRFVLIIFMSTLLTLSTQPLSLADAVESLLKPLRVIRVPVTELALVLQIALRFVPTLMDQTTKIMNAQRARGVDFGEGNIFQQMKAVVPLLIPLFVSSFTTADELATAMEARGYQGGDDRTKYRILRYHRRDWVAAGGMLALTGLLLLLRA
In short: (§1)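 Whole-cell *L. casei* assay of ECF-FolT-mediated folate uptake. Compounds were first tested at 50 μM and reported as % inhibition. IC50 was determined for those giving more than 70% inhibition at 50 μM. Data come from two independent experiments, each run in duplicate.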

[2] = target: T2, Energy-coupling factor transporter transmembrane protein EcfT (Lactobacillus casei, UniProt A0A510WMC0); test: Inhibition of Lactobacillus casei ECF-FolT assessed as inhibition of radiolabelled folic acid uptake pre-incubated for 10 mins followed tritium labeled folic acid addition measured after 30 mins by liquid scintillation analysis; parameters: species or system Lacticaseibacillus casei; in short: as §1
T2 sequence (A0A510WMC0 whole entry): T1 sequence (whole entry)

[3] = tested on: Enterococcus faecium; test: Antibacterial activity against Enterococcus faecium DSM-20477 measured after 24 hrs by CLSI protocol based microbroth dilution method; type: functional
[4] = Kinetic solubility of the compound; type: physicochemical; details: read-out: Kinetic_solubility
[5] = tested on: Enterococcus faecium; test: Antibacterial activity against vancomycin-resistant Enterococcus faecium DSM-17050 measured after 24 hrs by CLSI protocol based microbroth dilution method; type: functional
[6] = tested on: HepG2; test: Cytotoxicity against human HepG2 cells assessed as reduction in cell viability measured after 48 hrs by MTT assay; type: toxicity, cell-based
[7] = tested on: Streptococcus pneumoniae; test: Antibacterial activity against penicillin-resistant Streptococcus pneumoniae DSM-11865 measured after 24 hrs by CLSI protocol based microbroth dilution method; type: functional
[8] = tested on: HEK293; test: Cytotoxicity against HEK293 cells assessed as reduction in cell viability measured after 48 hrs by MTT assay; type: toxicity, cell-based, Homo sapiens
[9] = tested on: A549; test: Cytotoxicity against human A549 cells assessed as reduction in cell viability measured after 48 hrs by MTT assay; type: toxicity, cell-based
[10] = tested on: Streptococcus pneumoniae; test: Antibacterial activity against Streptococcus pneumoniae DSM-20566 measured after 24 hrs by CLSI protocol based microbroth dilution method; type: functional
[11] = tested on: Staphylococcus aureus; test: Antibacterial activity against Staphylococcus aureus Newman measured after 24 hrs by CLSI protocol based microbroth dilution method; type: functional

inhibition [1] | SMILES | IC50 [2] | also measured
52.3% | CCCCCCNC(=O)Nc1cc(-c2cccc(C(F)(F)F)c2)sc1C(=O)O | – | –
17.9% | CCCCCCNC(=O)Nc1sc(-c2ccc(Cl)c(Cl)c2)cc1C(=O)O | – | –
95.2% | CCCCCCNc1c(-c2ccc(Cl)c(Cl)c2)csc1C(=O)O | – | –
27.1% | CCCCCCNC(=O)Nc1cc(-c2ccc(C(F)(F)F)cc2)sc1C(=O)O | – | –
67.9% | CCCCCCNC(=O)Nc1cc(-c2ccc(Cl)cc2Cl)sc1C(=O)O | – | –
38.9% | CCN(Cc1ccccc1)C(=O)Nc1cc(-c2ccc(C)cc2)sc1C(=O)O | – | –
12.1% | CCCCCCNC(=O)Nc1cc(-c2ccc(OC)cc2)sc1C(=O)O | – | –
57.8% | CCCCN(CCc1ccccc1)C(=O)Nc1cc(-c2ccc(Cl)c(Cl)c2)sc1C(=O)O | – | –
22% | CCN(Cc1ccccc1)C(=O)Nc1cc(-c2cc(Cl)cc(Cl)c2)sc1C(=O)O | – | –
36.2% | CCCCCCNC(=O)Nc1cc(-c2cccc(Cl)c2)sc1C(=O)O | – | –
59% | O=C(NCc1ccccn1)Nc1cc(-c2ccc(Cl)c(Cl)c2)sc1C(=O)O | – | –
< 10% | CCCCCCNC(=O)Nc1ccsc1C(=O)O | – | –
42.5% | CCCCN(Cc1ccccc1)C(=O)Nc1cc(-c2ccc(Cl)c(Cl)c2)sc1C(=O)O | – | –
39.3% | CC(C)NC(=O)Nc1cc(-c2ccc(Cl)c(Cl)c2)sc1C(=O)O | – | –
59% | CCCCCCNC(=O)Nc1cc(-c2ccc(Cl)c(C(F)(F)F)c2)sc1C(=O)O | – | –
31.8% | CCCCC(=O)Nc1c(-c2ccc(Cl)c(Cl)c2)csc1C(=O)O | – | –
25.1% | CCCCCCNC(=O)Nc1cc(-c2ccccc2)sc1C(=O)O | – | –
0.2% | O=C(O)CCCNC(=O)Nc1cc(-c2ccc(Cl)c(Cl)c2)sc1C(=O)O | – | –
65.4% | CCCCCCNC(=O)Nc1c(C(=O)O)cccc1-c1ccc(Cl)c(Cl)c1 | – | –
54% | O=C(NCc1ccncc1)Nc1cc(-c2ccc(Cl)c(Cl)c2)sc1C(=O)O | – | –
42.4% | NC(=O)Nc1cc(-c2ccc(Cl)c(Cl)c2)sc1C(=O)O | – | –
58% | O=C(NCc1cccnc1)Nc1cc(-c2ccc(Cl)c(Cl)c2)sc1C(=O)O | – | –
52.3% | CCN(Cc1ccccc1)C(=O)Nc1cc(-c2ccc(Br)cc2)sc1C(=O)O | – | –
27.2% | CCCCCCNC(=O)Nc1cc(-c2ccc(Cl)cc2)sc1C(=O)O | – | –
< 10% | Nc1c(-c2ccc(Cl)c(Cl)c2)csc1C(=O)O | – | –
54.3% | COc1ccc(CNC(=O)Nc2cc(-c3ccc(Cl)c(Cl)c3)sc2C(=O)O)cc1 | – | –
61.9% | CCCCNC(=O)Nc1cc(-c2ccc(Cl)c(Cl)c2)sc1C(=O)O | – | –
67.2% | CCN(Cc1ccccc1)C(=O)Nc1cc(-c2ccc(OC(F)(F)F)cc2)sc1C(=O)O | – | –
18.3% | CCN(Cc1ccccc1)C(=O)Nc1cc(-c2ccc(C#N)cc2)sc1C(=O)O | – | –

SMILES | inhibition [1] | IC50 [2] | also measured
O=C(NCCc1ccccc1)Nc1cc(-c2ccc(Cl)c(Cl)c2)sc1C(=O)O | 91.7% | 15.3 µM | –
CCCCCCNC(=O)Nc1c(-c2ccc(Cl)c(Cl)c2)csc1C(=O)O | 90.6% | 6 µM | –
CCCCN(C(=O)Nc1cc(-c2ccc(Cl)c(Cl)c2)sc1C(=O)O)c1ccccc1 | 99.6% | 2.35 µM | MIC [3]: 8 µM (≈ 3.71 µg/mL); solubility kinetic [4]: 107 µM (≈ 49.4 µg/mL); MIC [5]: 2 µM (≈ 0.927 µg/mL); IC50 [6]: 95.6 µM; MIC [7]: 0.5 µM (≈ 0.232 µg/mL); IC50 [8]: 52.5 µM; IC50 [9]: > 100 µM; MIC [10]: 2 µM (≈ 0.927 µg/mL); MIC [11]: 23 µM (≈ 10.7 µg/mL)
CCN(Cc1ccccc1)C(=O)Nc1cc(-c2ccc(Cl)c(Cl)c2)sc1C(=O)O | 89.4% | 11.4 µM | –
CN(Cc1ccccc1)C(=O)Nc1cc(-c2ccc(Cl)c(Cl)c2)sc1C(=O)O | 86.9% | 10 µM | –
CCCCCCNC(=O)Nc1cc(-c2ccc(Cl)c(Cl)c2)sc1C(=O)O | 72.2% | 28.5 µM | –
CN(C(=O)Nc1cc(-c2ccc(Cl)c(Cl)c2)sc1C(=O)O)c1ccccc1 | 71.5% | 23 µM | –
CCN(Cc1ccccc1)C(=O)Nc1cc(-c2ccc(Oc3ccccc3)cc2)sc1C(=O)O | 97% | 10.1 µM | –
CCN(C(=O)Nc1cc(-c2ccc(Cl)c(Cl)c2)sc1C(=O)O)c1ccccc1 | 83.2% | 10.5 µM | –
CCCCN(C(=O)Nc1c(-c2ccc(Oc3ccccc3)cc2)csc1C(=O)O)c1ccccc1 | 100% | 3.9 µM | MIC [3]: 16 µM (≈ 7.79 µg/mL); solubility kinetic [4]: > 200 µM; MIC [5]: 8 µM (≈ 3.89 µg/mL); IC50 [6]: 57 µM; MIC [7]: 16 µM (≈ 7.79 µg/mL); IC50 [8]: 25.5 µM; IC50 [9]: 49.3 µM; MIC [10]: 4 µM (≈ 1.95 µg/mL); MIC [11]: 16 µM (≈ 7.79 µg/mL)
CCCCCCNC(=O)Nc1scc(-c2ccc(Cl)c(Cl)c2)c1C(=O)O | 87.5% | 18.5 µM | –
CCCCN(C(=O)Nc1c(-c2cc(Cl)ccc2Cl)csc1C(=O)O)c1ccccc1 | 73.4% | 17 µM | –
O=C(NCc1ccccc1)Nc1cc(-c2ccc(Cl)c(Cl)c2)sc1C(=O)O | 71.1% | 17.8 µM | –
O=C(O)c1sc(-c2ccc(Cl)c(Cl)c2)cc1NC(=O)N(Cc1ccccc1)c1ccccc1 | 91.3% | 2.94 µM | –
CCCCCCNC(=O)Nc1cc(-c2cc(Cl)ccc2Cl)sc1C(=O)O | 93.4% | 21.8 µM | –
O=C(O)c1sc(-c2ccc(Cl)c(Cl)c2)cc1NC(=O)N(Cc1ccccc1)Cc1ccccc1 | 85.1% | 24 µM | –
CCCCCCNC(=O)Nc1cc(-c2cccc([N+](=O)[O-])c2)sc1C(=O)O | 65.3% | 43.3 µM | –
CCCCCCNC(=O)Nc1cc(-c2ccc([N+](=O)[O-])cc2)sc1C(=O)O | 82.1% | 25.1 µM | –
O=C(Nc1ccccc1)Nc1cc(-c2ccc(Cl)c(Cl)c2)sc1C(=O)O | 86.8% | 14.4 µM | –

Reference: ChEMBL document CHEMBL5131565, “Structure-Guided Optimization of Small-Molecule Folate Uptake Inhibitors Targeting the Energy-Coupling Factor Transporters” (J Med Chem, 2022)
